Published values pooled from the literature.
Each line is one published result; the experiments were not run side by side.
Kir1 channel protein: Kir1 channel protein (Aedes aegypti, UniProt L0EQS9)
MMP14: Matrix metalloproteinase-14 (MMP14, Homo sapiens, UniProt P50281)

| SMILES | target | assay | test system | setting | IC50 [µM] |
| --- | --- | --- | --- | --- | --- |
| COc1cc2c(NC3CCN(C)CC3)nc(N3CCCN(C)CC3)nc2cc1OCCCN(C)C | Lysine-specific demethylase 4E (KDM4E, Homo sapiens, UniProt B2RXH2) | enzyme activity, inhibitor | – | – | > 57 |
| O=C(O)CC(=O)C(=O)O | L-lactate dehydrogenase B chain (LDHB, Homo sapiens, UniProt P07195) | enzyme activity, inhibitor | – | – | 1020 |
| Cc1cc(O)cc(C)c1C[C@H](NC(=O)[C@@H]1CCCN1C(=O)[C@H](CCCNC(=N)N)NC(=O)[C@H](CCCNC(=N)N)N(C)C(=O)[C@@H](CCC(N)=O)NC(=O)[C@@H](CCC(N)=O)NC(=O)[C@@H](CCC(N)=O)NC(=O)[C@H](Cc1cn(CCNC(=O)[C@H](CC(C)C)NC(=O)[C@H](CC(C)C)NC(=O)C2OC2C(=O)O)nn1)NC(=O)CN1CCN(CC(=O)O)CCN(CC(=O)O)CCN(CC(=O)O)CC1)C(=O)N[C@H](C(=O)N[C@@H](CC(C)C)C(=O)O)C(C)(C)C (mixture of isomers) | Neurotensin receptor type 1 (NTSR1, Homo sapiens, UniProt P30989) | ligand displacement, radioligand | – | – | 0.092 |
| C=CC(=O)Nc1cc(Nc2nccc(Nc3cc(Cl)c(F)cc3C(C)(C)O)n2)c(OC)cc1N1CC[C@@H](N(C)C)C1 | Cytochrome P450 2E1 (CYP2E1, Homo sapiens, UniProt P05181) | enzyme activity, inhibitor | human, liver microsomes | – | > 30 |
| CN1CCN(c2ccc(Nc3ncc4cc(C#N)c(=O)n(C5CCCC5)c4n3)cc2)CC1 | Receptor tyrosine-protein kinase erbB-4 (ERBB4, Homo sapiens, UniProt Q15303) | enzyme activity, inhibitor | – | – | 3.09 |
| COc1ccc(F)cc1C(=O)NCc1ccc(-c2nn([C@@H](C)C(F)(F)F)c(N)c2C(N)=O)cc1 | Tyrosine-protein kinase BTK (BTK, Homo sapiens, UniProt Q06187, C481G) | phosphorylation in cells, inhibitor | – | – | 0.0139 |
| COc1ccc(-c2nsc(NC(=O)[C@@H]3C[C@H]3C)c2C)cc1 | Metabotropic glutamate receptor 8 (GRM8, Homo sapiens, UniProt O00222) | calcium signal, antagonist | – | – | > 12.5 |
| Cc1cnc(-c2ccc(-c3ccc(NC(=O)Nc4c(F)cc(F)cc4F)cc3F)c3c2C(=O)NC3)[nH]1 | Mitogen-activated protein kinase kinase kinase 19 (MAP3K19, Homo sapiens, UniProt Q56UN5) | enzyme activity, inhibitor | – | – | 0.0173 |
| O=[N+]([O-])c1ccc(N2CCN(S(=O)(=O)c3ccc(F)cc3)CC2)cc1NCc1ccncc1 | Kir1 channel protein | ion flux, inhibitor | – | – | 0.39 |
| O=C(Oc1nsnc1N1CCCCC1)N1CCOCC1 | Monoacylglycerol lipase ABHD6 (ABHD6, Homo sapiens, UniProt Q9BV23) | enzyme activity, inhibitor, fluorescence | – | lysate | 0.052 |
| N#Cc1ccc(N2CCN(S(=O)(=O)c3ccc(F)cc3)CC2)cc1NCc1ccncc1 | Kir1 channel protein | ion current, inhibitor, patch clamp | – | – | 0.0276 |
| O=C(O)c1cc2ccccc2c(Cc2c(O)c(C(=O)O)cc3ccccc23)c1O | DNA polymerase eta (POLH, Homo sapiens, UniProt Q9Y253) | enzyme activity, inhibitor | – | – | 79 |
| O=[N+]([O-])c1ccc(N2CCN(S(=O)(=O)c3ccccc3)CC2)cc1NCc1cccnc1 | Kir1 channel protein | ion flux, inhibitor | – | – | 0.55 |
| Cc1noc(-c2cc3cc(-c4nc(C(=O)NCc5ccc(=O)[nH]c5)[nH]c4C)ccc3[nH]2)n1 | MMP14 | enzyme activity, inhibitor | – | – | > 24 |
| O=[N+]([O-])c1ccc(N2CCN(S(=O)(=O)c3ccc(F)cc3)CC2)cc1NCc1ccco1 | Kir1 channel protein | ion flux, inhibitor | – | – | 1.29 |
| COc1ccc(CNc2c(CO)cnc3c(C4CC4)cc(C#N)cc23)cn1 | Dual 3',5'-cyclic-AMP and -GMP phosphodiesterase 11A (PDE11A, Homo sapiens, UniProt Q9HCR9) | enzyme activity, inhibitor | – | – | > 10 |
| Cc1noc(-c2cc3cc(-c4cc(C(=O)NCc5ccc(C(=O)O)cc5)nn4C)ccc3[nH]2)n1 | MMP14 | enzyme activity, inhibitor | – | – | > 20 |
| O=[N+]([O-])c1ccc(N2CCN(S(=O)(=O)c3ccc(F)cc3)CC2)cc1NCc1ccccn1 | Kir1 channel protein | ion current, inhibitor, patch clamp | – | – | 0.0355 |
